Measurements published in publication PMC12530853 (RSC Advances, 2025).
Converted amounts (≈) assume the structure as drawn. “Also recorded” adds a separate entry of the source.

What was measured:
C. albicans ATCC 90028 = experiment: Activity against additional fungal strains; type: cell-based; details: Table 2; no quantity or unit printed
Outline: (§1)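 Fungi in exponential phase were washed three times in PBS and resuspended at 1 × 10^3 CFU mL−1 in RPMI 1640. Test compound and fluconazole were serially diluted twofold in 96-well plates, in triplicate wells per concentration. MIC was derived from OD600 readings.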

F. solani 52628 = experiment: Activity against additional fungal strains; type: cell-based; details: Table 2; no quantity or unit printed
Outline: as §1

C. albicans ATCC 14053 = experiment: Minimum inhibitory concentration; type: cell-based; details: Candida albicans, ATCC14053, read-out: Minimum inhibitory concentration (MIC) C. albicans ATCC 14053
Outline: (§2)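 Exponential-phase yeast were washed three times in PBS and suspended at 1 × 10^3 CFU/mL in RPMI 1640. Test compound and fluconazole comparator were twofold serially diluted in microplates, each concentration in triplicate wells. Growth was read as OD600, from which the MIC was determined.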

C. albicans ATCC 24433 = experiment: Activity against additional fungal strains; type: cell-based; details: Table 2; no quantity or unit printed
Outline: as §1

C. albicans ATCC 10231 [1] = experiment: Minimum inhibitory concentration; type: cell-based; details: Candida albicans, ATCC10231, read-out: Minimum inhibitory concentration (MIC) C. albicans ATCC 10231
Outline: as §2

F. solani 46492 = experiment: Activity against additional fungal strains; type: cell-based; details: Table 2; no quantity or unit printed
Outline: as §1

FO MYA 3461 = experiment: Activity against additional fungal strains; type: cell-based; details: Table 2; no quantity or unit printed
Outline: as §1

[2] = tested on: A. brasiliensis TCC 16404; experiment: Activity against additional fungal strains; type: cell-based; details: Table 2; no quantity or unit printed
Outline: as §1

Candida albicans = details: lack of antifungal activity; cited from earlier work
Calcein leakage assay = details: liposomes mimicking fungal membranes
Outline: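 Large unilamellar vesicles of DOPC/DOPE/PI (2:1:1) with 15 wt% ergosterol were made by film hydration in 80 mM calcein, 50 mM HEPES, 100 mM NaCl, 0.3 mM EDTA, pH 7.4. They were freeze–thawed 10×, extruded through 100 nm filters, gel-filtered, and quantified by total phosphorus. Test compound was added in HEPES buffer with 5% DMF. Read at ex 490/em 520 nm; % leakage = (Ft−Fmin)/(Fmax−Fmin)×100, with Fmax from 1% Triton X-100.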

[3] = tested on: metabolic clearance of 1,25(OH)2D3 in HEK293T cells; experiment: Retention of 1,25; type: cell-based; details: 10^−7 M compound; after 24 h; LC-MS/MS
[4] = tested on: C. albicans ATCC 10231 biofilm; experiment: Inhibition of biofilm formation; type: cell-based; details: in vitro
Outline: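 Exponential-phase fungi at 1 × 10^6 CFU mL−1 in RPMI 1640 were allowed to adhere for 1.5 h at 37 °C, then washed twice with PBS. Fresh RPMI containing graded concentrations of test compound was added for 24 h at 37 °C in the dark. Adherent cells were stained for 3 h at 37 °C and OD was read. Results are given as % inhibition of formation.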

[5] = tested on: CYP24A1 mRNA in HEK293T cells; experiment: CYP24A1 mRNA levels by quantitative PCR; type: cell-based
[6] = Cytotoxicity, CCK-8 assay; type: cell-based; details: human, HUVECs (human umbilical vein endothelial cells)
C. albicans ATCC 10231 [7] = experiment: SYTOX Green membrane integrity assay; type: cell-based; details: 4 × MIC; over 20 min
Outline: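 Overnight C. albicans was washed three times in PBS and set to OD600 0.2 in PBS. Cells were loaded with 0.3 μM SYTOX Green in the dark. Once the signal plateaued, test compound in PBS/DMF (final DMF 0.5%) was added. Fluorescence (ex 504 nm, em 523 nm) was monitored continuously for 1–2 h.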

[8] = tested on: various bacteria and fungi; experiment: Broad-spectrum antibacterial and antifungal MIC; type: cell-based; details: read-out: MIC (broad-spectrum antibacterial and antifungal activity)
[9] = tested on: C. albicans ATCC 10231 biofilm; experiment: Biofilm eradication; type: cell-based; details: in vitro
Outline: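 Overnight C. albicans was adjusted to 1 × 10^6–10^7 CFU mL−1 and grown statically for 24 h at 37 °C to give mature biofilms. After two PBS rinses, biofilms were treated with test compound in fresh medium for 24 h at 37 °C; amphotericin B was the positive control and medium alone the negative control. Staining used 0.1% crystal violet for 15 min, then 95% ethanol solubilisation and OD590. Eradication (%) = [1 − OD_test/OD_negative] × 100.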

CYP24A1 = target: T1, CYP24A1 (Homo sapiens, UniProt Q07973); experiment: CYP24-inhibition assay; type: biochemical
T1 sequence (Q07973 36-514): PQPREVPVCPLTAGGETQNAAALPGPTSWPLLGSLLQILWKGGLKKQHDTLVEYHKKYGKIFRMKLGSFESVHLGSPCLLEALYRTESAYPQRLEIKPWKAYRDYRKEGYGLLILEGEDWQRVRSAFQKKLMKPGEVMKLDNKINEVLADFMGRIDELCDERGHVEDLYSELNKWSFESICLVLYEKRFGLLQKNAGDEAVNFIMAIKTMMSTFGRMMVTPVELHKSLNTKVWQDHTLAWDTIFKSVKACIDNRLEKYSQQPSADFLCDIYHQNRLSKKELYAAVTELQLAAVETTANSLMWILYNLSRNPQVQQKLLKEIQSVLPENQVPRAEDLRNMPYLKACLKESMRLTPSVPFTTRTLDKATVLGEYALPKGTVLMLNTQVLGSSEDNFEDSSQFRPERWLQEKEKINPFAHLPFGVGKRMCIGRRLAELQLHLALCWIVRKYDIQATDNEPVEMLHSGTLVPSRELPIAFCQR
Outline: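 Reconstituted system: 5 nM CYP24, 0.5 μM adrenodoxin and 0.05 μM adrenodoxin reductase in 100 mM Tris–HCl pH 7.4 with 1 mM EDTA. Test compound (50–200 μM) was preincubated for 15 min at room temperature. 5 μM 1,25-D3 and 1 mM NADPH were then added for 10 min at 37 °C. The reaction was stopped with 4 volumes of chloroform/methanol 3:1, and conversion was measured by C18 HPLC with UV detection at 265 nm.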

C. albicans ATCC 10231 [10] = experiment: Drug-resistance study; type: cell-based; details: after 28 serial passages
Outline: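 Resistance development in C. albicans: the MIC of the test compound was first determined by the fungal broth microdilution method, then that determination was repeated continuously over 28 days.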

C. albicans ATCC 10231 [11] = experiment: Time–kill kinetics; type: cell-based; details: 8 × MIC, after 8 h
Outline: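 C. albicans in exponential phase was diluted to 1.5 × 10^6 cells per mL in RPMI 1640, in 5 mL tubes. Drug was added and tubes were shaken at 200 rpm and 30 °C. 100 μL aliquots went to microtiter wells, were incubated at 37 °C, and OD600 was read to estimate cell concentration.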

[12] = Cytotoxicity, CCK-8 assay; type: cell-based; details: human, Caco-2
rabbit red blood cells = experiment: Hemolysis assay; type: cell-based
Outline: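 Rabbit erythrocytes (4% v/v in PBS) were mixed 1:1 with test compound in PBS, giving final concentrations of 2–256 μg mL−1, and incubated for 1 h at 37 °C. Samples were centrifuged at 1000g for 5 min and supernatant A490 was read. Controls were 1% Triton X-100 and PBS. Hemolysis (%) = [(sample − PBS)/(Triton − PBS)] × 100, in triplicate.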

SMILES: C[C@@H]1C/C=C/C=C/C=C/C=C/[C@H](O[C@@H]2O[C@H](C)[C@@H](O)[C@H](N)[C@@H]2O)C[C@@H]2O[C@](O)(C[C@@H](O)C[C@H]3O[C@@H]3/C=C/C(=O)O1)C[C@H](O)[C@H]2C(=O)O [Natamycin, reference compound]
- Interaction against varied fungal strains: C. albicans ATCC 90028 (C. albicans ATCC 90028): 8
- Interaction against varied fungal strains: F. solani 52628 (F. solani 52628): 8
- MIC (C. albicans ATCC 14053): 8 µg/mL (≈ 12 µM)
- Interaction against varied fungal strains: C. albicans ATCC 24433 (C. albicans ATCC 24433): 8
- MIC (C. albicans ATCC 10231 [1]): 8 µg/mL (≈ 12 µM)
- Interaction against varied fungal strains: F. solani 46492 (F. solani 46492): 8
- Interaction against varied fungal strains: FO MYA 3461 (FO MYA 3461): 8
- Interaction against varied fungal strains: A. brasiliensis TCC 16404 [2]: 8

SMILES: Clc1ccc(C=Nc2ncn[nH]2)cc1 [3g, 1-(4-Chlorophenyl)-N-(1H-1,2,4-triazol-5-yl)methanimine]
- MIC (C. albicans ATCC 14053): > 256 µg/mL
- MIC (C. albicans ATCC 10231 [1]): > 256 µg/mL

SMILES: O=[N+]([O-])c1ccc(C=Nc2nc[nH]n2)c(O)c1 [3b, 2-{[(1H-1,2,4-Triazol-3-yl)imino]methyl}-5-nitrophenol]
- MIC (C. albicans ATCC 14053): 64 µg/mL (≈ 274 µM)
- MIC (C. albicans ATCC 10231 [1]): 64 µg/mL (≈ 274 µM)

SMILES: Oc1ccc(Cl)cc1C=Nc1ncn[nH]1 [3d, 2-{[(1H-1,2,4-Triazol-5-yl)imino]methyl}-4-chlorophenol]
- MIC (C. albicans ATCC 14053): 128 µg/mL (≈ 575 µM)
- MIC (C. albicans ATCC 10231 [1]): 128 µg/mL (≈ 575 µM)

SMILES: O=C(NC[C@@H](c1ccccc1)n1ccnc1)c1ccc(-c2ccc(Cl)cc2)cc1 [VID400]
- MIC against Candida albicans (Candida albicans): > 128 µg/mL

SMILES: O=[N+]([O-])c1ccc(C=Nc2ncn[nH]2)cc1 [3i, 1-(4-Nitrophenyl)-N-(1H-1,2,4-triazol-5-yl)methanimine]
- MIC (C. albicans ATCC 14053): 128 µg/mL (≈ 589 µM)
- MIC (C. albicans ATCC 10231 [1]): 128 µg/mL (≈ 589 µM)

SMILES: COc1ccc(C=Nc2ncn[nH]2)cc1 [3j, 1-(4-Methoxyphenyl)-N-(1H-1,2,4-triazol-5-yl)methanimine]
- MIC (C. albicans ATCC 14053): > 256 µg/mL
- MIC (C. albicans ATCC 10231 [1]): > 256 µg/mL

SMILES: Oc1ccc(O)c(C=Nc2ncn[nH]2)c1 [3c, 2-{[(1H-1,2,4-Triazol-5-yl)imino]methyl}benzene-1,4-diol]
- Calcein leakage from LUVs (Calcein leakage assay): induced leakage of the contents in a dose-dependent manner
- Interaction against varied fungal strains: C. albicans ATCC 90028 (C. albicans ATCC 90028): 16
- Interaction against varied fungal strains: F. solani 52628 (F. solani 52628): 32
- MIC (C. albicans ATCC 14053): 16 µg/mL (≈ 78.4 µM)
- Average concentration of 1,25(OH)2D3 remaining in HEK293T cell culture [3]: 495 pM
- Interaction against varied fungal strains: C. albicans ATCC 24433 (C. albicans ATCC 24433): 16
- Inhibition of C. albicans biofilm formation [4]: effectively inhibited
- CYP24A1 mRNA expression, co-treatment with 1,25(OH)2D3 ([5]; 3c 10^−10 M + 1,25(OH)2D3 10^−9 M, 24 h, relative to 1,25(OH)2D3 alone): markedly enhanced
- CYP24A1 mRNA expression, compound alone ([5]; 10^−7 M, HEK293T cells, versus solvent control): did not affect; also recorded: did not alter
- Up-regulation of CYP24A1 mRNA levels when combined with 1,25(OH)2D3 ([5]; cellular models, combined with 1,25(OH)2D3): approximately twofold
- viability at 24 h, 64 μg mL^−1 [6]: > 95%
- viability at 24 h, 128 μg mL^−1 [6]: > 80%
- SYTOX Green fluorescence (membrane integrity) (C. albicans ATCC 10231 [7]): gradual increase in fluorescence
- MIC (C. albicans ATCC 10231 [1]): 16 µg/mL (≈ 78.4 µM)
- MIC [8]: 16 µg/mL (≈ 78.4 µM)
- Disruption of pre-formed mature biofilms [9]: significantly disrupted
- Interaction against varied fungal strains: F. solani 46492 (F. solani 46492): 32
- Interaction against varied fungal strains: FO MYA 3461 (FO MYA 3461): 32
- IC50 (CYP24A1): 202 µM
- inhibition at 100 µM (CYP24A1; read-out: Inhibition of CYP24A1): 32%
- Interaction against varied fungal strains: A. brasiliensis TCC 16404 [2]: 32
- Increase of MIC value in resistance development (C. albicans ATCC 10231 [10]): no more than 8 fold
- Time–kill: growth of C. albicans ATCC 10231 (C. albicans ATCC 10231 [11]): complete inhibition
- viability at 24 h, 64 μg mL^−1 [12]: > 95%
- viability at 24 h, 128 μg mL^−1 [12]: > 80%
- Hemolysis of rabbit red blood cells (rabbit red blood cells; 16–128 μg mL^−1, 37 °C, 1 h): no significant hemolysis
- Half hemolytic concentration (HC50) (rabbit red blood cells; rabbit red blood cells): > 256 µg/mL
